Published values collected from several papers.
Lines come from different studies, so protocols differ.
Target: Serine/threonine-protein kinase haspin (HASPIN, Homo sapiens, UniProt Q8TF76)
Residues used in one study (Q8TF76 1-798): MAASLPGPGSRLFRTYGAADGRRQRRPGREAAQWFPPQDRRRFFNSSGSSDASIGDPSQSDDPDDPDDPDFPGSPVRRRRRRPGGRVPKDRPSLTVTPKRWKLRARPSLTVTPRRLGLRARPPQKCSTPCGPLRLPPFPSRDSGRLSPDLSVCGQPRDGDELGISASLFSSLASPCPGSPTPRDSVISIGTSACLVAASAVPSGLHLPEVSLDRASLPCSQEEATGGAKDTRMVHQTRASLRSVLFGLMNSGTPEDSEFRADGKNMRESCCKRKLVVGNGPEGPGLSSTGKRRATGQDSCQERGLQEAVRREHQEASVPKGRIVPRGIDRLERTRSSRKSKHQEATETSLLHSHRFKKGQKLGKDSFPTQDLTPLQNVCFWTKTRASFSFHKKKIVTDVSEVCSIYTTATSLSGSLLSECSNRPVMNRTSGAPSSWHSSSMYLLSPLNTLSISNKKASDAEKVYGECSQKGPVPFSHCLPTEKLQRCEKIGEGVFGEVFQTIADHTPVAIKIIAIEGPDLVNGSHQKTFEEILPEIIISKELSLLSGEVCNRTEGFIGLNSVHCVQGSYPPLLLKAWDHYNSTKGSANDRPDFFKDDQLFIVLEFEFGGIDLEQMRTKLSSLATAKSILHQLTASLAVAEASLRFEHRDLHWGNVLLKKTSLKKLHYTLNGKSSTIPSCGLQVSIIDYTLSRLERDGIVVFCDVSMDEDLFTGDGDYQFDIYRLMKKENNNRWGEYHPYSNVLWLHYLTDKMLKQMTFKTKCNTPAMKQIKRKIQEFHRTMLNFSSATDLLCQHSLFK

Structure (SMILES)	assay	setting	measurement	value
N#CCCc1ccc2c(c1)-c1[nH]c3ccc([N+](=O)[O-])cc3c1CC(=O)N2	cell-free assay	0.5 µM	remaining signal	110%
CCN(CC)CCNC(=O)c1c(C)[nH]c(/C=C2\C(=O)Nc3ccc(F)cc32)c1C	enzyme activity, inhibitor	0.3 µM	inhibition	32%
O=C(Nc1cnn(-c2csc(C(=O)NC3COC3)c2)c1)Nc1ccccc1Cl	enzyme activity, inhibitor	5 µM	remaining activity	112%
CN(C)C(=O)Cn1cc(-c2nc([C@@](C)(c3ccc(-c4cnc(N)nc4)cc3)C3CC3)no2)cn1	cell-free assay, competition with immobilised ligand	1 µM	remaining binding	100%
Nc1ncnc2occ(-c3ccc(NC(=O)Nc4cc(C(F)(F)F)ccc4F)cc3)c12	cell-free assay	20 µM	remaining signal	43%
Cc1ccc(NC(=O)c2ccc(C)c(C(F)(F)F)c2)cc1C#Cc1nn(C2CCC(O)CC2)c2ncnc(N)c12 (centres unmarked)	cell-free assay	10 µM	remaining signal	93%
CC(C)(C)c1nc(-c2cccc(NS(=O)(=O)c3c(F)cccc3F)c2F)c(-c2ccnc(N)n2)s1	enzyme activity, inhibitor, radiometric	1 µM	remaining activity	147%
CCCCN(CCCC)C(=O)CN1C[C@@H](c2cc(OC)c3c(c2)OCO3)[C@H](C(=O)O)[C@H]1CC(C)(C)CCC	cell-free assay, competition with immobilised ligand	1 µM	remaining binding	100%
CN1CCN(C(=O)c2ccc3cc(CCNc4ccnc5ccc(C#N)cc45)ccc3c2)CC1	cell-free assay, competition with immobilised ligand	2 µM	inhibition	> 35%
O=c1cc(-c2cccc3c2Sc2ccccc2S3)oc(N2CCOCC2)c1	enzyme activity, inhibitor	0.5 µM	remaining activity	106%
COc1ccc2c(O[C@@H]3C[C@H]4C(=O)N[C@]5(C(=O)O)CC5/C=C\CCCCC[C@H](NC(=O)OC5CCCC5)C(=O)N4C3)cc(-c3csc(NC(=O)C(C)C)n3)nc2c1C (some centres unmarked)	cell-free assay, competition with immobilised ligand	1 µM	remaining binding	97%
CCCOc1ccc(OC)c(F)c1C(=O)c1ccc(C(=O)N[C@@H]2CNC[C@H]2NC(=O)c2ccc3[nH]ncc3c2)cc1	enzyme activity, inhibitor	10 µM	remaining activity	22%
COc1cc(-c2cc(-c3ccc(N4CCNCC4)cc3)cnc2C)cc(OC)c1OC	enzyme activity, inhibitor	1 µM	inhibition	3%
Cc1ccc(Nc2nccc(N(C)c3ccc4c(C)n(C)nc4c3)n2)cc1S(N)(=O)=O	enzyme activity, inhibitor	0.3 µM	inhibition	0%
CC(=O)c1c(NS(C)(=O)=O)c2cc(-c3ccc(Cl)cc3)c(-c3ccc(Cl)cc3Cl)nc2n(C)c1=O	cell-free assay, competition with immobilised ligand	1 µM	remaining binding	92%
CCN(CC)c1ccc(C2=NNC(=O)CC2C)cc1[N+](=O)[O-] (centres unmarked)	enzyme activity, inhibitor	10 µM	remaining activity	106%
Cc1c(NC(=O)c2cc(C(N)=O)nc3cc(F)ccc23)c(C(F)(F)F)nn1Cc1ccc(C(C)(C)C)cc1	cell-free assay, competition with immobilised ligand	1 µM	remaining binding	100%
CNC(=O)c1cc(Oc2ccc(NC(=O)Nc3ccc(Cl)c(C(F)(F)F)c3)cc2)ccn1	enzyme activity, inhibitor	0.3 µM	inhibition	8%
N#Cc1ccc(Nc2ccc3[nH]c(=O)[nH]c3c2)c(Cl)c1	cell-free assay, competition with immobilised ligand	1 µM	remaining binding	100%
CC/C(=N\NC(=O)NCc1cccc(O)c1)c1ccc(O)c(C)c1O	enzyme activity, inhibitor	0.1 µM	inhibition	-0.2%
Cn1cnc(Br)c1C1=CN(c2ncnc3[nH]cnc23)CCS1	enzyme activity, inhibitor, radiometric	2 µM	inhibition	88.8%
CNCc1ccccc1-c1csc([C@@H](C)Nc2nc(C)nc3cc(OC)c(OC)cc23)c1	cell-free assay, competition with immobilised ligand	1 µM	remaining binding	98%
O=C1Nc2ccc(Cl)cc2C1=Cc1cc(Cl)c(O)c(Cl)c1	cell-free assay	0.5 µM	remaining signal	8.65%
Cc1c(C(=O)O)cc(-c2ccc(C3CCNCC3)cc2)c2ccc(-c3ccc(C(F)(F)F)cc3)cc12	cell-free assay, competition with immobilised ligand	1 µM	remaining binding	100%
Cn1cncc1C1=CN(c2ncnc3[nH]cnc23)CCS1	enzyme activity, inhibitor, radiometric	2 µM	inhibition	88.4%
COc1ccc(C(=O)Nc2sc3c(c2C(N)=O)CCCC3)cc1OC	enzyme activity, inhibitor	0.5 µM	remaining activity	82.8%
